An excerpt weighted towards active compounds, which were near 0.95% of everything screened.
HNF4A DNA FP – change in binding of human HNF4 alpha to DNA; HNF4a-FITC DNA binding, fluorescence polarization, 1 h; activity change, % at 10 µM; 0.3% of 360,000 active; AID 1224865; in the data active = activity change above about 30%, passing the limit was not always enough
CSN inh – inhibitors of human CSN-mediated cullin deneddylation; Q92905; Purified CSN, SCF-Nedd8-OG deneddylation, fluorescence polarization; inhibition, % at 12.5 µM; 0.38% of 360,000 active;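 active = pattern-corrected inhibition above about 35%, with an unprinted fluorescence ratio check between 0.5 and 1.5, limit read from the data, passing the limit was not always enough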;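 note: 0% = enzyme with substrate and 100% = substrate without enzyme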
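assay system = purified human Csn5 enzyme expressed in HEK293T cells | amount = 0.24 nM enzyme | buffer or medium = Tris/NaCl/DTT buffer, pH 7.5 | reagent = 10 nM SCFSkp2-Nedd8OG | compound = one concentration, 12.5 µM, 0.25% DMSO | times = 90 min reaction at room temperature | signal = FP | read-out basis = % inhibition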
ASAP1 inh – inhibitors of human ASAP1 ArfGAP activity; Q9ULH1; ASAP1-stimulated ARF1 GTP hydrolysis, GDP FP detection; inhibition, % at 16.5 µM; 0.19% of 360,000 active; in the data active = inhibition above about 25%;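 note: 0% = vehicle with enzyme and substrate and 100% = no enzyme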
ARFGAP1 inhibitor – inhibits rat ARF GTPase activating protein 1. Q62848. Arfgap1-stimulated ARF1 GTP hydrolysis, GDP FP detection. inhibition, % at 16.5 µM. 0.26% of 360,000 active;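 active = inhibition above a per-plate limit, mean inhibition of low control wells plus 3 SD, cut at about 25% in these data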;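 note: 0% = DMSO wells with enzyme and 100% = wells lacking Arfgap1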
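Material: rat Arfgap1 GAP domain (His6, aa 1-136), purified enzyme. Also added: human ARF1(Δ1-17)-GTP substrate. Compound dosing: 16.5 µM single point, 1.26% DMSO. Timing: enzyme reaction 120 min at 25 °C after 20 min preincubation. Signal: GDP detection by fluorescence polarization. Read-out basis: percent inhibition of GAP-stimulated GDP formation, scaled between DMSO and no-Arfgap1 medians.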
ASAP1 inh confirm – confirmation of human ASAP1 inhibitors | AID 624431 | 37% of 620 active | inhibition, % at 16.5 µM | shares compounds with ASAP1 inh | ASAP1-stimulated Arf1 GTPase, GDP fluorescence polarization;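 active = mean inhibition over triplicates exceeds the hit threshold derived for the earlier primary screening run, cut at about 25% in these data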
ARFGAP1 confirm – rat ARFGAP1 inhibition, confirmed; shares compounds with ARFGAP1 inhibitor; ARFGAP1-stimulated ARF1 GTP hydrolysis, GDP tracer FP; inhibition, % at 16.5 µM; 30% of 890 active;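 active = average inhibition over triplicates above the hit cutoff set in the earlier primary screen, cut at about 25% in these data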;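 note: 0% = Arfgap1 plus ARF1-GTP with DMSO and 100% = wells lacking Arfgap1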
CSN5 deneddyl – validation of inhibitors of human CSN-mediated cullin deneddylation. shares compounds with CSN inh. Csn5 deneddylation of SCF-Nedd8OG, fluorescence polarization, 90 min. inhibition, % at 16.6 µM. 62% of 540 active; in the data active = inhibition above about 50%;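 note: 0% = DMSO with enzyme and 100% = no enzyme wells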
MMP2 cntr CSN – MMP-2 (human) inhibition, counter-screen for CSN hits; shares compounds with CSN inh; recombinant MMP-2, FRET substrate fluorescence, 60 min; inhibition, % at 16.6 µM; 33% of 540 active; AID 720655;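 active = corrected plate-normalized z-score of 5 or more, or -5 or less, or inhibition of 15% or more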;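 note: plate controls were DMSO wells with enzyme for no effect and buffer wells lacking MMP-2 for full effect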
Thrombin cntr – counter-screen for CSN deneddylation inhibitors: bovine thrombin inhibition; 49% of 540 active; AID 720656; shares compounds with CSN inh; bovine thrombin cleavage of Ub4-pepOG, fluorescence polarization; inhibition, % at 16.6 µM;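 active = inhibition at or above a set limit, with a fluorescence interference ratio between 0.5 and a set maximum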
Target sequence (P00735 whole entry, looked up): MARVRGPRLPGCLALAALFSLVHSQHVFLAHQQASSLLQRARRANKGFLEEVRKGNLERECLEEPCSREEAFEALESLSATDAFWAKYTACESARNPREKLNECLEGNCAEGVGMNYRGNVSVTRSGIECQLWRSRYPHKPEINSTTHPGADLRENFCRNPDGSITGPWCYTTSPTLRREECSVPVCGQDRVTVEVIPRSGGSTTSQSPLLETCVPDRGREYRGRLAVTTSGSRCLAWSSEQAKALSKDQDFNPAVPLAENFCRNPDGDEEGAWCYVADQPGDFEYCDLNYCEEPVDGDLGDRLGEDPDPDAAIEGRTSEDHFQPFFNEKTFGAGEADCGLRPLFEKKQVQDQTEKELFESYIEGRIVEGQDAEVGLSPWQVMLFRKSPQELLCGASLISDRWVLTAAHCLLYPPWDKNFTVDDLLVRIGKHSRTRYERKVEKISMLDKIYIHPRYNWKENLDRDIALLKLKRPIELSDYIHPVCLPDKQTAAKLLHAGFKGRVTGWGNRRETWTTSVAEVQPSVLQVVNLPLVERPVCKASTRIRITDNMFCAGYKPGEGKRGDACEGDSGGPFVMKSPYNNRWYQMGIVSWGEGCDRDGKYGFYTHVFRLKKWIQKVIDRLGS
HNF4A confirm – change in binding of human HNF4 alpha to DNA, retest | shares compounds with HNF4A DNA FP | AID 1224897 | 99% of 210 active | activity change, % at 12.5 µM | HNF4A-FITC DNA binding, fluorescence polarization, 1 h; call rule not given here
Starred values were filed as active, the others as inactive; / = no result shown; ! = repeats disagree.

SMILES	HNF4A DNA FP	CSN inh	ASAP1 inh	ARFGAP1 inhibitor	ARFGAP1 confirm	others
COCc1[nH]nc2c1C(c1cccc(C(F)(F)F)c1)N(c1ccccc1)C2=O (stereo not drawn)	/	/	-12	0	/
COc1ccc(C(C)=O)cc1COC(=O)c1ccc2c(c1)OCO2	1	0	1	-4	/
O=C(CSc1ncnc2scc(-c3ccccc3)c12)N1CCN(Cc2ccc3c(c2)OCO3)CC1	46*	13	31*	11	/	ASAP1 inh confirm=46*;HNF4A confirm=37*
COc1ccc(-c2nc3c(Cl)cc(C(F)(F)F)cn3c2Cc2ccc(C)cc2)cc1OC	8	4	9	-2	/
CCOC(=O)c1sc(N/N=C/c2ccc(N(C)C)cc2)nc1C	3	3	-6	9	/
O=C1C(=O)c2ccccc2C(O)=C1c1ccccc1F	-2	-1	7	-8	/
Cc1ccc(/C=N/NC(=O)c2cc(-c3ccccc3)nc3ccccc23)o1	1	-5	-8	-4	/
O=C(CCNC(=O)c1ccc([N+](=O)[O-])cc1)Nc1ccc(N2CCOCC2)cc1N1CCOCC1	0	2	7	-3	/
C=CCOc1ccc(CNc2nccs2)cc1OC	0	-3	3	0	/
O=C(N/N=C/C=C/c1ccc([N+](=O)[O-])cc1)c1cccs1	56*	56*	54*	60*	66*	ASAP1 inh confirm=67*;MMP2 cntr CSN=59*;Thrombin cntr=30*
Cn1cnc2ncnc(Oc3ccc(Br)cc3)c21	0	1	11	9	/
O=C(O)c1ccc(CSc2nc3ccccc3[nH]2)cc1	-2	6	-16	29*	-3
O=C(NCc1ccccc1CN1CCCC1)c1ccc(Cl)c(N2CCCC2=O)c1	-6	1	0	0	/
CCOC(=O)c1ccc(NCCOC)c([N+](=O)[O-])c1	-1	-1	-8	-10	/
CN(Cc1ccc2c(c1)CCCN2C)C(=O)[C@@H](Cc1ccccc1)NC(=O)[C@H]1O[C@@H](n2ccc(=O)[nH]c2=O)[C@H](O)[C@@H]1O	/	/	-14	2	/
Cc1ccc(CN2CCSc3ccc(C(=O)NCc4ccccn4)cc32)cc1	1	3	1	-2	/
COc1ccc(/C=C2\C(=O)NC(=O)c3ccccc32)cc1OC	-5	16	44*	33*	19	ASAP1 inh confirm=41*
COCCN(C(=O)CNC(=O)c1ccco1)C(C(=O)NC1CCCC1)c1cccc(OC)c1 (stereo not drawn)	3	1	-5	-7	/
O=C(Nc1cccc(-c2nc3ccccc3[nH]2)c1)c1cccc(NC(=O)c2ccco2)c1	17	57*	44*	77*	123*	ASAP1 inh confirm=76*;CSN5 deneddyl=25;MMP2 cntr CSN=9;Thrombin cntr=-9
CC(=O)c1ccc(NC2=C(N3CCOCC3)C(=O)c3ccccc3C2=O)cc1	-1	11	27*	25*	1	ASAP1 inh confirm=13
O=C(N/N=C/c1cc(Cl)ccc1O)c1ccc(Br)cc1	-2	44*	52*	65*	99*	ASAP1 inh confirm=76*;CSN5 deneddyl=32;MMP2 cntr CSN=39*;Thrombin cntr=16*
CCOc1c(Cl)cc(/C=N/NC(N)=S)cc1OC	0	-3	3	-2	/
COc1cc(/C=C2\Oc3cc(O)ccc3C2=O)ccc1O	33	40*	4	4	/	CSN5 deneddyl=98*;MMP2 cntr CSN=-7;Thrombin cntr=29*
CC(=O)c1cccc(-c2ccc3c(=O)[nH]c(Nc4ccccc4)cc3c2)c1	12	55*	53*	30*	26*	ASAP1 inh confirm=39*
COc1ccccc1Nc1cc2cc(Br)ccc2c(=O)[nH]1	4	53*	39*	31*	22	ASAP1 inh confirm=34*;CSN5 deneddyl=70*;MMP2 cntr CSN=10;Thrombin cntr=-25
SMILES	HNF4A DNA FP	CSN inh	ASAP1 inh	ARFGAP1 inhibitor	ARFGAP1 confirm	others
Cc1ccc(OCc2ccc(C(=O)Nc3ccc(C(N)=O)cc3)o2)c([N+](=O)[O-])c1	10	22	60*	86*	116*	ASAP1 inh confirm=88*
COc1cc2c(C#N)c(N3CCCC3)nc(N)c2c(N)n1	26	35*!	43*!	-2	/	ASAP1 inh confirm=19;CSN5 deneddyl=67*;MMP2 cntr CSN=-45*;Thrombin cntr=-41
O=c1[nH]c(Nc2ccccc2)cc2cc(Br)ccc12	1	49*	36*	22	/	ASAP1 inh confirm=18;CSN5 deneddyl=61*;MMP2 cntr CSN=3;Thrombin cntr=-44
COC(=O)c1cccc(Nc2nc(-c3cccnc3)nc3ccccc23)c1	-2	2	18	43*	53*
C=CCOc1ccc(/C=C/C(=O)Nc2ccc(C(=O)NC)cc2)cc1	-4	3	19	29*	37*
CC(C)c1nnc(NC(=O)c2cccc(-n3cnnn3)c2)s1	0	-2	10	9	/
Cc1cc(Nc2cccc(C(F)(F)F)c2)cc(=O)n1-c1cccc(C(F)(F)F)c1	/	/	14	4	/
COc1ccc(/C=N/Nc2cc(C)nc3ccc(OC)cc23)c(OC)c1	17	18	43*	33*	93*	ASAP1 inh confirm=93*
Cc1ccc2nc(SCC(=O)NCc3ccccc3Cl)nc(=O)n2c1	-2	2	-15	-7	/
C#CCOCCOCCOCCNc1nc(N2CCN(C(=O)CCCCCCCCCCNC(=O)[C@@H](CCC(=O)O)n3cc(CCCCCN)nn3)CC2)nc(N2CCN(C(=O)CCCCCCCCCCNC(=O)[C@H](CO)n3cc(CCCCCN)nn3)CC2)n1	8	2	/	/	/
CC(=O)Nc1cc(-c2ccc(N3CCN(C)CC3)cc2)cn2c(-c3ccc(S(C)(=O)=O)cc3)cnc12	3	0	69*	74*	142*	ASAP1 inh confirm=148*
Cc1cc(Br)cn2c(Cc3ccccc3)c(C3CCCCC3)nc12	0	2	-6	155*	2
O=C(CSc1nc2ccccc2c(=O)n1CCCN1CCOCC1)Nc1ccccc1OC(F)F	-1	1	13	4	/
O=C(O)c1cc(S(=O)(=O)NC23CC4CC(CC(C4)C2)C3)ccc1Cl	1	2	8	10	/
CC(=O)Nc1ccc(C(=O)Nc2cccc(-c3cnc4ccccc4n3)c2)cc1	48*	86*	40*	1	/	ASAP1 inh confirm=80*;HNF4A confirm=60*
Cc1ccc(-c2cc(C(=O)N3CCCc4ccccc43)c3ccccc3n2)cc1	0	2	3	4	/
Cc1ccc(NC(=O)COC(=O)c2ccc(S(=O)(=O)N3CCCC3)cc2)cc1	-1	-1	2	9	/
